Screens: PubChem, Broad Institute
Rtt109 Vps75 = blocks Candida albicans Rtt109/Vps75 acetyltransferase activity. Q5AAJ8. purified Rtt109/Vps75, ThioGlo CoA-SH fluorescence, 4 h. inhibition, % at 34.9 µM. 0.16% of 330,000 active. AID 540336;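 active means inhibition of at least 50% in every replicate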
Target sequence (Q5AAJ8 whole entry, looked up): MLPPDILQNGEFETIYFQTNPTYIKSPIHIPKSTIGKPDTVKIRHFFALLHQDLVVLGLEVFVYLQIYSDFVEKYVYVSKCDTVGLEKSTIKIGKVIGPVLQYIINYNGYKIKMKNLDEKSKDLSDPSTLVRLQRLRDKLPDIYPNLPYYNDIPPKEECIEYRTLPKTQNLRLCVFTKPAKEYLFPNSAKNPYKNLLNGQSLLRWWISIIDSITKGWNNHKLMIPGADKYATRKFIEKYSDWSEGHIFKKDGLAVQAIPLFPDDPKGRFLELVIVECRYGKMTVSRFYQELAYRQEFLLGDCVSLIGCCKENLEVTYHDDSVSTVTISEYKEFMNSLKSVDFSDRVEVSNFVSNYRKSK
CAL PDZ FP-1 = blocks peptide binding to human CAL PDZ domain; Q9HD26; purified CAL PDZ, TMR-peptide fluorescence polarization, 1 h; inhibition, % at 20 µM; 0.02% of 330,000 active;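 active means highest replicate inhibition of at least 40%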;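 further: plate controls were DMSO neutral control wells for no effect and unlabeled competitor peptide control wells for full effect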
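Material: tagged CAL PDZ protein CerCALP, purified; buffer or medium: sodium phosphate/NaCl buffer pH 7.4 with TCEP, IgG, Thesit; also added: fluorescent TMR peptide probe; schedule: 1 h incubation at room temperature before polarization reading; technique: fluorescence polarization from S- and P-plane intensities, G-factor corrected; control set: unlabelled peptide and DMSO controls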
ALR inh = inhibitors of human sulfhydryl oxidase ALR | purified ALR, DTT oxidation, H2O2 HRP-luminol luminescence | P55789 | AID 485317 | 3.8% of 290,000 active | inhibition, % (test concentration not listed);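 active means mean replicate inhibition above about 79%, with every replicate also reaching it, limit read from the data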
Target sequence (P55789 whole entry, looked up): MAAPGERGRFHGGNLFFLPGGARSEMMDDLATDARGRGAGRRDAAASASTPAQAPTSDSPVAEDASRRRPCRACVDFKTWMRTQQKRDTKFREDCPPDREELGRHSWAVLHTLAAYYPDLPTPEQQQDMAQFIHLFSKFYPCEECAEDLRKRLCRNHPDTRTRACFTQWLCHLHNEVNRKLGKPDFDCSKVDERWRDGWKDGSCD
CAL PDZ FP-2 = CAL PDZ (human) peptide binding inhibition. Q9HD26. purified CAL PDZ, TMR-peptide fluorescence polarization, 1 h. inhibition, % at 24.9 µM. 0.92% of 300,000 active. AID 602252;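 active means mean inhibition of at least 30% with at least half of replicates also reaching 30%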;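 further: 0% = DMSO neutral control and 100% = excess unlabeled competitor peptide PRC23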
Dyrk1A ADPGlo = Dyrk1A (rat) kinase inhibition; 0.43% of 310,000 active; ADP-Glo luminescence, NFATc1 peptide; Q63470; AID 504441; inhibition, % at 12.5 µM; in the data active means inhibition above about 50%;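 further: plate controls were vehicle with enzyme for no effect and no enzyme for full effect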
* marks the source's active call; other numbers are inactive results; nt = not tested or not shown. A selection: hits, their analogues and other compounds. The true share with any hit is near 4.3%.

SMILES	Rtt109 Vps75	CAL PDZ FP-1	ALR inh	CAL PDZ FP-2	Dyrk1A ADPGlo
CC1(C)CC(=O)C(C=Nc2ccc(N)cc2)=C(O)C1	-1.7	0.6	68.1	nt	4.6
COc1ccc(-c2oc3cccnc3c2/C=C/c2ccc(OC)c(OC)c2)cc1	1.8	1.5	-22.0	-11.1	-5.6
CCCCN(CCO)CCCC	-9.1	-0.3	-6.1	-0.5	nt
C=CC[n+]1c(-c2ccc(Cl)cc2Cl)csc1Nc1c(C)n(C)n(-c2ccccc2)c1=O	6.7	0.6	94.2*	2.0	-4.1
O=C(Cc1cccc2ccccc12)Nc1ccc(Br)cc1C(=O)O	-3.2	-1.4	nt	0.3	-2.9
COc1cc(/C=C2\SC(=S)N(C(Cc3ccccc3)C(=O)O)C2=O)ccc1O (centres undefined)	46.8	-3.4	nt	-12.4	-0.1
O=C(Nc1nnc(CCN2CCCCC2)s1)c1ccccc1Cl	-1.3	-0.8	-7.2	-8.9	nt
CC(=O)NC(c1ccc(Cl)cc1)c1c(O)ccc2ccc(O)cc12 (centres undefined)	-1.3	-2.1	95.6*	-1.4	5.3
O=C(O)CSCc1c(F)cccc1Cl	3.6	-0.4	0.9	-4.2	-2.3
CCOC(=O)C1CCN(C2=NC(=O)/C(=C/c3ccc(O)cc3)S2)CC1	-1.2	-1.4	98.4*	-4.1	12.7
COc1cc(/C=N/NC(=O)/C(=C/c2ccccc2)CCO)ccc1O	-4.7	-2.3	99.3*	-2.5	4.1
C#CCOCCOCCOCCNc1nc(N2CCN(C(=O)CCCCCCCCCCNC(=O)[C@H]([C@@H](C)CC)n3cc(CCCCN=C(N)N)nn3)CC2)nc(N2CCN(C(=O)CCCCCCCCCCNC(=O)[C@H](CO)n3cc(CCCCCN)nn3)CC2)n1	87.1*	-1.9	-11.6	-1.6	18.5
O=C(NC1CC1)c1ccc(CSCc2ccccc2Cl)o1	-1.3	-2.8	83.8*	-1.2	-2.7
Nc1nc(=O)n(C2CCCCO2)cc1Br (centres undefined)	-6.3	-0.3	nt	-0.7	nt
CN(C)/C=C(\C=N\OCc1ccc(Cl)cc1Cl)C(=O)Nc1ccc(Cl)c(Cl)c1	13.0	-0.1	14.6	0.0	5.0
CCc1ccc(CN(C)Cc2nc(COc3ccccc3)no2)nc1	-4.9	-0.1	-3.8	49.2*	nt
Cn1ncc([N+](=O)[O-])c1C(=O)Nc1ccc(-c2ccccc2)cc1	-0.9	-0.5	-65.0	-2.9	nt
CCc1nnc(NC(=O)CSc2nnc(Cc3cc(=O)[nH]c(=O)[nH]3)n2-c2cccc(OC)c2)s1	-1.3	-1.9	95.7*	0.1	-0.1
COc1ccc(/C=N/NC(=O)C(=O)N2CCCC2)cc1	-5.1	-1.5	-0.6	-3.2	1.2
COc1ccc(NC2CCCCC2NS(=O)(=O)c2ccc(C)cc2)cc1 (centres undefined)	-4.5	-1.9	87.3*	4.1	-8.9
CN(C)c1ccc(-c2n[nH]c(=S)n2-c2ccccc2)cc1	-8.4	-4.6	94.9*	-4.4	nt
CCOc1ccc(NC(=O)CSc2nccn2C)cc1	28.1	-2.8	99.0*	-3.8	0.8
O=C1CSC(=S)N1/N=C/c1ccc(C(F)(F)F)cc1	-1.3	-0.6	nt	-7.3	-2.2
Cc1oc(-c2cccc(Cl)c2)nc1CN1CCC(C(=O)NC2CC2)CC1	-21.6	-3.5	-1.6	-0.5	-6.1
O=C(C[C@H]1C[C@H](C(=O)N2CCOCC2)[C@@]2(CCC3CCCC3)c3[nH]c4cc(-c5ccco5)ccc4c3CCN2C1=O)NCCc1ccccn1	3.5	-1.4	nt	-1.2	-1.7
SMILES	Rtt109 Vps75	CAL PDZ FP-1	ALR inh	CAL PDZ FP-2	Dyrk1A ADPGlo
Cc1ccc(NC(=O)c2cc(N3C(=O)CCC3=O)ccc2N2CCCCC2)cc1	4.6	-1.3	-1.1	-2.2	-1.8
Cc1ccc(NC(=S)Nc2ccc3cn[nH]c3c2)cc1C	2.3	-1.0	-6.7	0.2	39.4
NC(=O)c1c(NC(=O)c2cccs2)sc2c1CCCCCC2	-1.7	0.1	-8.9	-8.4	0.0
O=C(O)COc1ccc(-c2nc(-c3ccccc3)c(-c3ccccc3)[nH]2)cc1	9.3	-0.3	99.0*	nt	9.6
O=C(Nc1nnc(C2=COCCO2)o1)c1ccc(S(=O)(=O)N2CCCCC2)cc1	-4.0	-0.8	8.8	3.2	1.5
O=C1NCCCC2c3c(cc(Br)c(O)c3Br)OC12N1CCCCC1 (centres undefined)	-12.9	-0.8	98.8*	-2.5	-10.3
CC(C(=O)NCC1CCCCC1)N(C)CC(=O)Nc1ccc(N2CCOCC2)cc1 (centres undefined)	-2.7	-0.3	91.7*	-0.1	nt
N#CCc1nn(-c2ccccc2)c2ncnc(N)c12	-0.4	-0.4	-3.9	103.3*	nt
CCCCCC1CC(CC(=O)Nc2nncs2)C(=O)O1 (centres undefined)	2.9	-2.4	-1.7	2.9	-5.3
O=C(CCS(=O)(=O)c1ccc(Br)cc1)N1CCN(c2ccccc2)CC1	-9.1	-3.9	98.9*	-1.0	-0.5
Cc1ccc(Cl)cc1NC(=S)N(CCCN1CCN(C)CC1)Cc1ccco1	-2.1	0.4	-12.5	-3.5	1.0
CC(C)(CC(=O)O)CC(=O)N1CCCN(c2nccc(C(F)(F)F)n2)CC1	5.9	-3.8	21.0	-1.5	0.5
O=C(c1ccccc1)c1ccc(C(=O)N2CCN(c3ccc(O)cc3)CC2)cc1	10.5	0.3	99.4*	-0.1	nt
Cc1ccc(C(c2nnnn2C2CCCC2)N2c3ccccc3CC2C)cc1 (centres undefined)	-8.7	0.8	-1.5	-3.0	0.9
O=C(CCl)NCc1c(Cl)cccc1-n1cccc1	-4.4	-2.2	96.1*	nt	-2.2
COc1ccc(CCNS(=O)(=O)c2ccc(-c3ccc(=O)[nH]n3)o2)cc1OC	4.2	-1.9	0.2	-1.0	-4.9
CS(=O)(=O)N1CCC(C(=O)Nc2ccccc2Br)CC1	1.2	0.6	-5.2	2.1	5.2
O=C1C2CCCCN2C(=O)N1CCCN1CCN(c2cccc(C(F)(F)F)c2)CC1 (centres undefined)	0.2	-1.1	nt	-3.9	nt
CCOc1ccc(NC2CCCCC2NS(=O)(=O)c2ccccc2)cc1 (centres undefined)	-1.5	-2.1	92.3*	-2.2	nt
O=C(Nc1ccc(Cl)cc1)N1CCN(c2ccc3nnc(-c4ccc(F)cc4)n3n2)CC1	-13.3	-5.5	-5.5	nt	11.5
Nn1c(Cc2ccccc2)nc2cc(Cl)ccc2c1=O	-6.3	-0.6	15.5	-2.6	7.7
O=C(CSc1nccc(=O)[nH]1)Nc1ccc(Br)c(Cl)c1	-4.9	nt	98.3*	-1.9	13.0
COc1ccc(NC2C=CS(=O)(=O)C2)c(OC)c1 (centres undefined)	1.2	-0.5	84.9*	-7.1	2.5
Cc1cc(C)nc(Sc2c(C)nn(-c3ccccc3)c2C)n1	4.1	-1.5	79.7*	-2.1	-1.3
CC1CCN(C(=O)c2[nH]cnc2C(=O)NCc2ccccc2)CC1	-2.3	-0.9	5.4	-1.4	nt
